The nature of test [1]: Antiplatelet activity against washed rabbit platelet assessed as inhibition of arachidonic acid-induced platelet aggregation at 100 ug/ml preincubated for 3 mins by turbidimetric method. The format is functional, Oryctolagus cuniculus. Further details: scale not given: the % may be the effect or the level left. The method, boiled down: (§1)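 Washed rabbit platelets from EDTA-anticoagulated platelet-rich plasma, 4.5×10^8/ml in Tyrode solution with 0.35% BSA, stirred at 1200 rpm at 37°. Turbidimetric read-out; % aggregation as means ± S.E. (n=3), Student's t test versus DMSO control.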

Test [2] in a line: Antiplatelet activity against washed rabbit platelet assessed as inhibition of thrombin-induced platelet aggregation at 100 ug/ml preincubated for 3 mins by turbidimetric method. The format is functional, Oryctolagus cuniculus. Further details: scale not given: the % may be the effect or the level left. The method, boiled down:
as §1

A short description of test [3]: Antiplatelet activity against washed rabbit platelet assessed as inhibition of collagen-induced platelet aggregation at 100 ug/ml preincubated for 3 mins by turbidimetric method. The format is functional, Oryctolagus cuniculus. Further details: scale not given: the % may be the effect or the level left. In outline:
as §1

A short description of test [4]: Antiplatelet activity against washed rabbit platelet assessed as inhibition of platelet activating factor-induced platelet aggregation at 100 ug/ml preincubated for 3 mins by turbidimetric method. Further details: scale not given: the % may be the effect or the level left. The format is functional, Oryctolagus cuniculus. The method, boiled down:
as §1

The nature of test [5]: Antiplatelet activity against washed rabbit platelet assessed as inhibition of arachidonic acid-induced platelet aggregation at 20 ug/ml preincubated for 3 mins by turbidimetric method. The format is functional, Oryctolagus cuniculus. Further details: scale not given: the % may be the effect or the level left. In outline: as §1
Test [6] is described as follows: (§2) Antiplatelet activity against washed rabbit platelet assessed as inhibition of arachidonic acid-induced platelet aggregation preincubated for 3 mins by turbidimetric method. The format is functional, cell-based. The settings on record: Oryctolagus cuniculus. In outline:
(§3)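 Washed rabbit platelets, 4.5×10^8/ml in Tyrode–0.35% BSA, stirred at 1200 rpm at 37°. Compound preincubated 3 min (final DMSO 0.5%) before arachidonic acid 100 μM. Aggregation read turbidimetrically. Percent inhibition across concentrations given as means ± S.E. (n=3); IC50 taken from the concentration–response curve.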

The test system of a further test is Platelet. The test is described as §2. The format is functional, cell-based. The settings on record: Oryctolagus cuniculus. The method, boiled down:
as §3

Test [7] can be described thus: Antiplatelet activity against washed rabbit platelet assessed as inhibition of arachidonic acid-induced platelet aggregation at 5 ug/ml preincubated for 3 mins by turbidimetric method; values are per cent of control.
A short description of test [8]: Antiplatelet activity against washed rabbit platelet assessed as inhibition of arachidonic acid-induced platelet aggregation at 10 ug/ml preincubated for 3 mins by turbidimetric method; values are per cent of control.
A short description of test [9]: Antiplatelet activity against washed rabbit platelet assessed as inhibition of collagen-induced platelet aggregation at 50 ug/ml preincubated for 3 mins by turbidimetric method. The format is functional, Oryctolagus cuniculus. Further details: scale not given: the % may be the effect or the level left. The method, boiled down: as §1
Test [10] in a line: Antiplatelet activity against washed rabbit platelet assessed as inhibition of platelet activating factor-induced platelet aggregation at 50 ug/ml preincubated for 3 mins by turbidimetric method. The format is functional, Oryctolagus cuniculus. Further details: scale not given: the % may be the effect or the level left. The method, boiled down:
as §1

The nature of test [11]: Antiplatelet activity against washed rabbit platelet assessed as inhibition of collagen-induced platelet aggregation at 20 ug/ml preincubated for 3 mins by turbidimetric method. The format is functional, Oryctolagus cuniculus. The method, boiled down: as §1
Test [12] in a line: Antiplatelet activity against washed rabbit platelet assessed as inhibition of collagen-induced platelet aggregation at 10 ug/ml preincubated for 3 mins by turbidimetric method. The format is functional, Oryctolagus cuniculus. The method, boiled down:
as §1

Test [13] is described as follows: Antiplatelet activity against washed rabbit platelet assessed as inhibition of collagen-induced platelet aggregation at 5 ug/ml preincubated for 3 mins by turbidimetric method. The format is functional, Oryctolagus cuniculus. In outline: as §1
Test [14] is described as follows: Antiplatelet activity against washed rabbit platelet assessed as inhibition of collagen-induced platelet aggregation at 2 ug/ml preincubated for 3 mins by turbidimetric method. The format is functional, Oryctolagus cuniculus. In outline: as §1
Test [15] can be described thus: Antiplatelet activity against washed rabbit platelet assessed as inhibition of arachidonic acid-induced platelet aggregation at 50 ug/ml preincubated for 3 mins by turbidimetric method; values are per cent of control.

Here are results for three compounds from ChEMBL document CHEMBL1148061, “Antiplatelet aggregation principles of Dendrobium loddigesii” (J Nat Prod, 1994).

Turning to `COc1cc(CCc2cc(OC)c(OC(C)=O)c(OC)c2)ccc1OC(C)=O` [MOSCATILIN DIACETATE], the Activity in test [1] is 0%; in [2], 93.4%; in test [3] it was 12.8%; in test [4] it was 36%; in test [5], 0%; with Platelet it was “Dose-dependent effect”. In [6], the IC50 came out at 11.2 µM. Moreover, the results for the level, % of control in test [7] and in [8] were 33.9% and 0%, respectively.
As for `COc1cc(CCc2cc(OC)c(O)c(OC)c2)ccc1O` [MOSCATILIN], the Activity in test [1] amounted to 0%; in test [2] it was 85.3%; in [3], 0%; in [4] it was 24.7%; in [9], 0%; in test [10], 72.1%. In addition, the Activity in test [5] was 36.4%; in the test on Platelet, “Dose-dependent effect”. The aggregation is 19.6% in test [11], 42.3% in test [12], 58.4% in test [13] and 78.5% in test [14]. The IC50 in test [6] turned out to be 61.8 µM. Also, the figures for the “level, % of control” value in test [7], in test [15] and in test [8] were 78.7%, 0% and 52%, respectively.
On to `COc1cc(O)cc2ccc3cccc(O)c3c12` [MOSCATIN], for which the Activity in test [1] was determined as 0%; in test [2], 41%; in test [3] it was 0%; in test [4], 24.7%; in test [9], 0%; in [10] it was 72.1%. Moreover, the Activity in [5] is 0%; in the test with Platelet, “Dose-dependent effect”. Besides, the aggregation in test [11] was 19.6%; in test [12], 42.3%; in test [13], 58.4%; in [14], 78.5%. Besides, in test [6], the IC50 was found to be 37.2 µM. The “level, % of control” value was 87.6% in test [7], 0% in test [15] and 22.8% in [8].
